{"data": "Results from different studies", "EIF2AK4": "eIF-2-alpha kinase GCN2 (EIF2AK4, Homo sapiens, UniProt Q9P2K8)", "EIF2AK4 S808G C-terminal kinase domain": "eIF-2-alpha kinase GCN2, C-terminal kinase domain (EIF2AK4, Homo sapiens, UniProt Q9P2K8, S808G)", "EIF2AK4 S808G": "eIF-2-alpha kinase GCN2 (EIF2AK4, Homo sapiens, UniProt Q9P2K8, S808G)", "note": "Each line is one published result; the experiments were not run side by side."}
{"Compound": "Cc1cc(NC(=O)c2cccc3cc(-c4cccc5[nH]nc(N)c45)ccc23)ccc1F", "target": "EIF2AK4", "test": "enzyme activity, inhibitor", "setting": "0.1 µM", "measurement": "activity vs control", "result": "92%"}
{"Compound": "COc1ccc2cc(OCC3(C(=O)O)CN(C(=O)c4ccc(F)cc4)C3)ccc2c1", "target": "EIF2AK4 S808G C-terminal kinase domain", "test": "cell-free assay, competition with immobilised ligand", "setting": "1 µM", "measurement": "remaining binding", "result": "100%"}
{"Compound": "COc1cc(Cl)c(C(=O)N[C@@H](CN[C@H]2CC[C@@H](N)CC2)Cc2ccc(C#N)cc2)cc1-c1ccc(CN[C@H](C)c2ccc(C)cc2)o1", "target": "EIF2AK4", "test": "enzyme activity, inhibitor", "setting": "1 µM", "measurement": "remaining activity", "result": "102%"}
{"Compound": "Cc1ccc(NC(=O)c2ccc(C)c(C(F)(F)F)c2)cc1C#Cc1nn(C2CCC(O)CC2)c2ncnc(N)c12 (stereo not shown)", "target": "EIF2AK4", "test": "cell-free assay", "setting": "10 µM", "measurement": "remaining signal", "result": "50%"}
{"Compound": "Cc1ccc(C(=O)Nc2ccc(CN3CCN(C)CC3)c(C(F)(F)F)c2)cc1C#Cc1cnc2cccnn12", "target": "EIF2AK4 S808G", "test": "enzyme activity, inhibitor", "setting": "23.5 nM", "measurement": "remaining activity", "result": "85%"}
{"Compound": "Cc1cnc(NC2CCOCC2)nc1-n1cnc(C(=O)NC(CN)c2cc(F)cc(Cl)c2)c1 (stereo not shown)", "target": "EIF2AK4", "test": "enzyme activity, inhibitor, radiometric", "setting": "1 µM", "measurement": "remaining activity", "result": "82%"}
{"Compound": "CN1CC(Oc2cnc(C#N)cc2-c2ccn3nc(NC(=O)C4CC4)cc3c2)C1", "target": "EIF2AK4", "test": "enzyme activity, inhibitor", "setting": "1 µM", "measurement": "inhibition", "result": "15%"}
{"Compound": "Nc1ncnc2occ(-c3ccc(NC(=O)Nc4cc(C(F)(F)F)ccc4F)cc3)c12", "target": "EIF2AK4 S808G C-terminal kinase domain", "test": "cell-free assay, inhibitor", "setting": "20 µM", "measurement": "remaining signal", "result": "3.6%"}
{"Compound": "CC(=O)Nc1c(C(C)=O)c(=O)n(C)c2nc(-c3ccc(Cl)cc3Cl)c(-c3ccc(Cl)cc3)cc12", "target": "EIF2AK4 S808G", "test": "binding, competition with immobilised ligand", "setting": "1 µM", "measurement": "remaining binding", "result": "48%"}
{"Compound": "CNc1cc(Oc2cc(C(=O)Nc3cc(N4CCN(C)CC4)cc(C(F)(F)F)c3)ccc2C)ncn1", "target": "EIF2AK4", "test": "target engagement in cells, inhibitor, chemoproteomics", "system": "Huh-7", "setting": "1 µM", "measurement": "inhibition", "result": "37%"}
